SIAE inh: human SIAE inhibitors, primary screen, biochemical, fluorescence polarization, FP-Rh probe, 1536-well HTS. 0.69% of 370,000 active. Sialate O-acetylesterase (Homo sapiens), Q9HAT2. inhibition, % at 9.66 µM. SIAE FP-Rh probe binding;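 active = inhibition above a cutoff: mean of compounds within the control limits plus 3 SD of those, cut at about 17% in these data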
GASC-1 inh: inhibitors of GASC-1 histone demethylase, primary screen, biochemical, fluorescence, DELFIA europium; Lysine-specific demethylase 4C (Homo sapiens), Q9H3R0; GST-JMJD2C(1-420) H3K9me3 demethylation; inhibition, % at 2.35 µM; 0.069% of 330,000 active;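 active = more than half of a compound's replicate wells show inhibition beyond 50%, single wells judged on their own value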;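 also: signal counts dimethyl H3K9 product captured on neutravidin plate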
mABHD4 FP: ABHD4 inhibitors, primary screen, biochemical, fluorescence polarization, mouse; (Lyso)-N-acylphosphatidylethanolamine lipase (Mus musculus), Q8VD66; purified mABHD4, FP-Rh probe fluorescence polarization; inhibition, % at 8.92 µM; 0.54% of 370,000 active;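 active = inhibition exceeding the mean over every tested compound plus 3 SD, cut at about 30% in these data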
Target sequence (Q8VD66 whole entry, looked up): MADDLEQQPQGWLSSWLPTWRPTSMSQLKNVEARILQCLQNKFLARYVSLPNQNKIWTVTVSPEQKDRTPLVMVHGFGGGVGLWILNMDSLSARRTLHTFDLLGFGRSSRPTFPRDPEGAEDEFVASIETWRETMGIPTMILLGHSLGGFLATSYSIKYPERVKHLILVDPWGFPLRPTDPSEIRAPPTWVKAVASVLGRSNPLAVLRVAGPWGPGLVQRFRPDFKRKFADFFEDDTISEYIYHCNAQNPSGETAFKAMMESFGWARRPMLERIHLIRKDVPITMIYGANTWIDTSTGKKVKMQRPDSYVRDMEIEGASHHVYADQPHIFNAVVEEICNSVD
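Doses – 8.92 µM, single dose · Material – wild-type mouse ABHD4 protein · Replication – single well per compound (singlicate) · Measure – percent inhibition of probe binding, normalized to plate controls · Schedule – 45 min compound pre-incubation plus 60 min probe step, 25 °C · Detection – fluorescence polarization with parallel and perpendicular emission, 525/598 nm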
PRMT1 inh: PRMT1 methyltransferase inhibitors, primary screen, biochemical, fluorescence polarization. recombinant PRMT1, activity-based probe fluorescence polarization. 1.3% of 370,000 active. inhibition, % at 2.79 µM. Protein arginine N-methyltransferase 1 (Homo sapiens), Q99873;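 active = inhibition above about 21% made by adding two undisclosed values, limit read from the data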
HTRA1 inh: HTRA1 serine protease inhibitors, primary screen, biochemical, fluorescence polarization, HTS. Q92743. recombinant HTRA1, FP-rhodamine activity-based probe. 0.5% of 340,000 active. inhibition, % at 5.96 µM; in the data active = inhibition above about 36%
A number is an active result; - = inactive; . = not tested or not shown. In the library only some 2.4% were active in any assay of this set; here they are far more common.

SMILES	SIAE inh	GASC-1 inh	mABHD4 FP	PRMT1 inh	HTRA1 inh
CN1CCCCC1(C)C(=O)NCc1ccc(F)cc1 (stereo not drawn)	-	.	-	-	.
Cc1ccc(N2C(=O)c3ccccc3C2C(=O)c2cc(C)ccc2O)cc1 (stereo not drawn)	-	-	-	-	-
CCCC/C=C1/[C@@H](c2ccc(Cl)cc2)N(Cc2ccc3c(c2)OCO3)C2=N[C@@H](c3ccccc3)CC(=O)N21	-	.	-	-	.
Cc1ccc(C2=NN=C(NC(=O)CSc3nc(C)cc(C)n3)SC2)cc1	-	-	-	90.7	.
Cn1cnc([N+](=O)[O-])c1Oc1cccc2ccccc12	-	-	-	-	-
S=c1[nH]c2ccc(Cl)cc2s1	-	-	-	-	-
CCN(CC)CCN(C(=O)CCS(=O)(=O)c1ccccc1)c1nc2cc3c(cc2s1)OCO3	-	-	-	-	-
Cc1cc(C)c(NC(=O)CSc2nnc(-c3ccncc3)n2Cc2ccco2)c(Cl)c1	-	-	-	22	-
O=C(N1CCCCC1)N1CCC(c2nc3ccccc3[nH]2)CC1	-	-	-	-	-
CCCCCCCCN1C(=O)[C@@H](CC(=O)N2CCC(c3ccccc3)CC2)C[C@@]2(C(=O)OC)C1=C[C@H](COCc1ccccc1)O[C@@H]2C	-	.	-	-	.
Oc1ccc(Cl)cc1C1=Nc2ccccc2N=C(c2ccco2)C1	-	-	-	-	-
COc1ccc(Oc2coc3cc(OC(=O)c4cccs4)ccc3c2=O)cc1	-	-	-	-	51.1
CS(=O)(=O)c1ccc(C(=O)N(Cc2ccccc2)c2ccccc2)cc1	-	-	-	-	-
O=C(O)COc1ccccc1/C=C1\SC(=S)N(/N=C/c2ccccc2O)C1=O	-	-	-	23	-
N#CC1=C2SCN(Cc3ccco3)CN2C(=O)CC1c1cccc2ccccc12 (stereo not drawn)	-	-	-	30.2	-
CC/C(=N\Nc1ccccc1[N+](=O)[O-])c1ccc(O)cc1	-	-	40.0	-	.
CCC(COC(=O)c1ccccc1)Oc1cc(NCc2ccccc2)c2ncn(C(C)C)c2c1 (stereo not drawn)	-	.	31.0	-	-
Nc1nnc(CC(=O)N/N=C/c2cc([N+](=O)[O-])cc(Br)c2O)s1	-	-	39	-	-
O=C1CC(SC(=Nc2ccccc2)Nc2ccccc2)C(=O)N1c1ccc(Cl)cc1 (stereo not drawn)	-	-	-	-	-
CN(C)c1ccc(NC(=O)c2sc(SCC(=O)Nc3nccs3)nc2N)cc1	24	-	-	-	-
COc1cccc(OCc2cc(/C=N/Nc3ccc(C(=O)O)cc3)ccc2OC)c1	-	-	34	-	-
O=C1CSC(=S)N1N=C1CCCCCC1	-	-	-	23	-
COC(=O)[C@]12C[C@H](CC(=O)NCc3cccc4ccccc34)C(=O)N(Cc3ccco3)C1=C[C@H](C(C)C)O[C@@H]2C1CC1	-	.	-	-	.
Cn1cnc([N+](=O)[O-])c1S(=O)(=O)Oc1cccc2ccccc12	-	.	-	23	-
O=C(CSc1nnc(-c2ccccc2F)n1Cc1ccco1)Nc1ccccc1-c1ccccc1	-	.	-	-	.
SMILES	SIAE inh	GASC-1 inh	mABHD4 FP	PRMT1 inh	HTRA1 inh
Cc1nc2ccc(NC(=O)COc3ccccc3C)cc2s1	-	65	-	-	-
Cc1cnn(C(=O)c2ccccc2Br)c1	-	85	-	-	.
Cc1occc1C(=O)N/N=C/C1=C(N2CCOCC2)C(=C/c2ccc(Cl)cc2Cl)/CC1	-	.	-	-	-
CC(=O)N1CCc2c(sc(NC(=O)C3CC3)c2-c2nc3ccccc3s2)C1	-	-	-	30	-
COCCCn1c(=S)[nH]c2ccc(N3CCOCC3)cc2c1=O	-	-	-	-	-
Cc1cc(NC(=S)Nc2ccc(C)c(Cl)c2)n[nH]1	-	-	-	24	-
Nc1[nH]c(C(=O)c2ccccc2)c(-c2ccc(Br)cc2)c1C(=O)c1ccccc1	-	.	-	-	.
COC(=O)c1cccc(N2C(=O)C[C@](Sc3ccc(OC)cc3)(C(=O)N3CCOCC3)[C@H]2c2ccc(OC)cc2)c1	-	.	-	-	.
CC(C)(C=O)C1=CC(=O)c2ccccc2C1=O	-	-	37	52	-
CCOC(=O)C1CCCCN1C(=O)[C@@H]1CC=C[C@@H]2CCN(c3ccccc3)C(=O)[C@@H]21 (stereo partly drawn)	-	.	-	-	.
Cc1ccc2c(c1C)NC(C(=O)O)C1CC=CC21 (stereo not drawn)	.	-	.	.	51
C=CCN(C(=O)[C@@H](CCCC)[C@@H](O)c1ccc(C(C)=O)cc1)c1ccccc1	-	.	-	-	.

Bioassay records as filed in PubChem BioAssay.
